Reference: ChEMBL document CHEMBL1154676, “Synthetic mRNA splicing modulator compounds with in vivo antitumor activity” (J Med Chem, 2009)

Key:
Mus musculus [1] = experiment: Toxicity in NOD/SCID mouse assessed as alanine aminotransferase level at 5 to 50 mg/kg, […] for 5 days; type: organism-based; design: dose 5-50 mg/kg, route oral; conditions: in vivo, po, 120 h
SK-MEL-28 [2] = experiment: Growth inhibition of human SK-MEL-28 cells by sulforhodamine B assay; type: functional
MCF7 = experiment: Growth inhibition of human MCF7 cells by sulforhodamine B assay; type: functional
PANC-1 = experiment: Cytotoxicity against human PANC1 cells after 72 hrs by XTT assay; type: functional, cell-based; conditions: PANC-1, 72 h
How it was run: (§1)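 Cells grown at 37 °C, 5% CO2; HFF in DMEM with 10% FBS, PrEC in prostate epithelial growth medium. Adherent lines seeded overnight, suspension lines same day; compounds diluted from DMSO stocks into media at various final concentrations, 72 h exposure. XTT reagent added 4 h, absorbance 490 nm (reference 690 nm). Growth as % of vehicle; IC50 from sigmoidal dose-response fit; mean ± SEM, three independent experiments.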

K562 = experiment: Growth inhibition of human K562 cells by sulforhodamine B assay; type: functional
NCI-H522 = experiment: Growth inhibition of human NCI-H522 cells by sulforhodamine B assay; type: functional
Mus musculus [3] = experiment: Toxicity in NOD/SCID mouse assessed as complete blood counts level at 5 to 50 mg/kg, […] for 5 days; type: organism-based; design: dose 5-50 mg/kg; conditions: in vivo, po, 120 h
IGROV-1 = experiment: Growth inhibition of human IGROV1 cells by sulforhodamine B assay; type: functional
A549 = experiment: Growth inhibition of human A549 cells by sulforhodamine B assay; type: functional
SNB-75 = experiment: Growth inhibition of human SNB75 cells by sulforhodamine B assay; type: functional
SK-MEL-28 [4] = experiment: Cytotoxicity against human SK-MEL-28 cells after 72 hrs by XTT assay; type: functional, cell-based; conditions: SK-MEL-28, 72 h; how it was run: as §1
[5] = Cytotoxicity against human BT-12 cells after 72 hrs by XTT assay; type: functional, cell-based; conditions: BT-12, 72 h; how it was run: as §1
JVM-2 = experiment: Cytotoxicity against human JVM2 cells after 72 hrs by XTT assay; type: functional, cell-based; conditions: JVM-2, 72 h; how it was run: as §1
U-251 = experiment: Growth inhibition of human U251 cells by sulforhodamine B assay; type: functional
Mus musculus [6] = experiment: Toxicity in NOD/SCID mouse assessed as glucose at 5 to 50 mg/kg, […] for 5 days; type: organism-based; design: dose 5-50 mg/kg; conditions: in vivo, po, 120 h
HOP-62 = experiment: Growth inhibition of human HOP62 cells by sulforhodamine B assay; type: functional
[7] = Cytotoxicity against human BT-3 cells after 72 hrs by XTT assay; type: functional, cell-based; conditions: BT-3, 72 h; how it was run: as §1
KM12 = experiment: Growth inhibition of human KM12 cells by sulforhodamine B assay; type: functional
SW-620 = experiment: Growth inhibition of human SW620 cells by sulforhodamine B assay; type: functional
HOP-92 = experiment: Growth inhibition of human HOP92 cells by sulforhodamine B assay; type: functional
OVCAR-4 = experiment: Growth inhibition of human OVCAR4 cells by sulforhodamine B assay; type: functional
Mus musculus [8] = experiment: Toxicity in NOD/SCID mouse assessed as globulin level at 5 to 50 mg/kg, […] for 5 days; type: organism-based; design: dose 5-50 mg/kg; conditions: in vivo, po, 120 h
SK-MEL-5 = experiment: Growth inhibition of human SK-MEL-5 cells by sulforhodamine B assay; type: functional
Mus musculus [9] = experiment: Toxicity in NOD/SCID mouse assessed as calcium level at 5 to 50 mg/kg, iv and po for 5 days; type: organism-based; design: dose 5-50 mg/kg, route oral; conditions: in vivo, 120 h
MOLT-4 = experiment: Growth inhibition of human MOLT4 cells by sulforhodamine B assay; type: functional
Ramos = experiment: Cytotoxicity against human Ramos cells after 72 hrs by XTT assay; type: functional, cell-based; how it was run: as §1
[10] = read-out: Log10GI50 (converted)
[11] = read-out: Log10LC50 (converted)

For `CC(/C=C/[C@@H]1C[C@]2(CO2)CC(C)(C)O1)=C\C[C@H]1CC[C@@H](NC(=O)/C=C\[C@H](C)OC(=O)C(C)C)CC1`, the Activity (Mus musculus [1]) was “Non-toxic”, the GI50 (SK-MEL-28 [2]; [10]) was 0.324 µM and the CC50 (SK-MEL-28 [2]; [11]) was over 100 µM. The TGI (SK-MEL-28 [2]; read-out: Log10TGI (converted)) was 6.46 µM, the GI50 (MCF7; [10]) was 0.0251 µM and the CC50 (MCF7; [11]) was over 100 µM. For the same compound, the TGI (MCF7; read-out: Log10TGI (converted)) was 13.8 µM, the IC50 (PANC-1) was 3.87 µM and the GI50 (K562; [10]) was 0.0457 µM. It also gave a CC50 (K562; [11]) of over 100 µM, a TGI (K562; read-out: Log10TGI (converted)) of over 100 µM and a GI50 (NCI-H522; [10]) of 0.316 µM. For the same compound, the CC50 (NCI-H522; [11]) was 5.37 µM, the TGI (NCI-H522; read-out: Log10TGI (converted)) was over 100 µM and the Activity (Mus musculus [3]) was “Non-toxic”. For the same compound, the GI50 (IGROV-1; [10]) was 0.851 µM, the CC50 (IGROV-1; [11]) was over 100 µM and the TGI (IGROV-1; read-out: Log10TGI (converted)) was over 100 µM. The GI50 (A549; [10]) was 0.912 µM, the CC50 (A549; [11]) was over 100 µM and the TGI (A549; read-out: Log10TGI (converted)) was over 100 µM. For the same compound, the GI50 (SNB-75; [10]) was 5.37 µM, the CC50 (SNB-75; [11]) was over 100 µM and the TGI (SNB-75; read-out: Log10TGI (converted)) was over 100 µM. For the same compound, the IC50 (SK-MEL-28 [4]) was 0.55 µM, the IC50 [5] was 2.79 µM and the IC50 (JVM-2) was 0.19 µM. It also gave a GI50 (U-251; [10]) of 0.363 µM, a CC50 (U-251; [11]) of over 100 µM and a TGI (U-251; read-out: Log10TGI (converted)) of over 100 µM. The Activity (Mus musculus [6]) was “Non-toxic”, the GI50 (HOP-62; [10]) was 0.457 µM and the CC50 (HOP-62; [11]) was over 100 µM. For the same compound, the TGI (HOP-62; read-out: Log10TGI (converted)) was over 100 µM, the IC50 [7] was 4.41 µM and the GI50 (KM12; [10]) was 0.309 µM. The CC50 (KM12; [11]) was over 100 µM, the TGI (KM12; read-out: Log10TGI (converted)) was over 100 µM and the GI50 (SW-620; [10]) was 0.0813 µM. It also gave a CC50 (SW-620; [11]) of over 100 µM, a TGI (SW-620; read-out: Log10TGI (converted)) of 12.9 µM and a GI50 (HOP-92; [10]) of 0.575 µM. The CC50 (HOP-92; [11]) was over 100 µM, the TGI (HOP-92; read-out: Log10TGI (converted)) was over 100 µM and the GI50 (OVCAR-4; [10]) was 1.51 µM. For the same compound, the CC50 (OVCAR-4; [11]) was over 100 µM, the TGI (OVCAR-4; read-out: Log10TGI (converted)) was over 100 µM and the Activity (Mus musculus [8]) was “Non-toxic”. It also gave a GI50 (SK-MEL-5; [10]) of 0.316 µM, a CC50 (SK-MEL-5; [11]) of 10.2 µM and a TGI (SK-MEL-5; read-out: Log10TGI (converted)) of 1.95 µM. The Activity (Mus musculus [9]) was “Non-toxic”, the GI50 (MOLT-4; [10]) was 0.0479 µM and the CC50 (MOLT-4; [11]) was over 100 µM. The TGI (MOLT-4; read-out: Log10TGI (converted)) was 5.62 µM and the IC50 (Ramos) was 0.08 µM.
